Laboratory results: ChEMBL document CHEMBL1147823, “Conformationally constrained analogues of diacylglycerol. 26. Exploring the chemical space surrounding the C1 domain of protein kinase C with DAG-lactones containing aryl groups at the sn-1 and sn-2 positions” (J Med Chem, 2006)

molecular target: T1, Protein kinase C delta type (Homo sapiens, UniProt Q05655); assay: Ratio of binding affinity to PKCdeltaC1b in presence to absence of phospholipid
Target sequence in this assay (Q05655 whole entry, looked up): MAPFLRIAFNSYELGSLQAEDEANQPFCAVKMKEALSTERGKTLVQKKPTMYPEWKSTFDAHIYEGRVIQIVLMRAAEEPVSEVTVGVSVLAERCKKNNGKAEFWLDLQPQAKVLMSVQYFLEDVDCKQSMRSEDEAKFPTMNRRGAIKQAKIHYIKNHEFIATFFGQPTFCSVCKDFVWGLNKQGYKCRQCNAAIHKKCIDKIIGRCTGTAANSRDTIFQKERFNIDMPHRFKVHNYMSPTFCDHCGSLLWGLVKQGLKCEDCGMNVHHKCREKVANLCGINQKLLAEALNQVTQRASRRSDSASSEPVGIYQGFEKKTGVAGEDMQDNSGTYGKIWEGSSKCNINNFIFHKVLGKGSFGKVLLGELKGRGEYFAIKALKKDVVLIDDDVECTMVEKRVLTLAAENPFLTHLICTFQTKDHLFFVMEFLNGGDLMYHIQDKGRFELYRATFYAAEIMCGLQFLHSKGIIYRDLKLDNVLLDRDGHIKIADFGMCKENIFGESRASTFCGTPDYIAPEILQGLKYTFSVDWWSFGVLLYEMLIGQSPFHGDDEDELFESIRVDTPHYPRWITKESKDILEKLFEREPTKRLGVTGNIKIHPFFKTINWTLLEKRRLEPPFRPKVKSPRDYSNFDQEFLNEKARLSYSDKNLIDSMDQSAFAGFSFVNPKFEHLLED

Row | SMILES | Ratio Ki
1 | CC(C)C(C/C=C1\CC(CO)(COC(=O)c2ccc(O)cc2)OC1=O)C(C)C (stereo unspecified) | 17
2 | CC(C)C(CC(=O)OCC1(CO)C/C(=C\c2ccc(O)cc2)C(=O)O1)C(C)C (stereo unspecified) | 121

molecular target: T1, Protein kinase C delta type; assay: Binding affinity to PKCdeltaC1b in absence of phospholipid
Target sequence in this assay (Q05655 whole entry): as the sequence (Q05655 whole entry, looked up) above

Row | SMILES | Ki [µM]
3 | CC(C)C(C/C=C1\CC(CO)(COC(=O)c2ccc(O)cc2)OC1=O)C(C)C (stereo unspecified) | 16.9
4 | CC(C)C(CC(=O)OCC1(CO)C/C(=C\c2ccc(O)cc2)C(=O)O1)C(C)C (stereo unspecified) | 0.17

molecular target: Protein kinase C alpha type (Homo sapiens, UniProt P17252); assay: Displacement of [20-3H]PDBU from recombinant PKCalpha in presence of phosphatidylserine
Procedure, shortened: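 Competition binding with recombinant single-isozyme PKC-α as the target enzyme. Each ligand's ability to displace bound [20-³H]phorbol 12,13-dibutyrate was measured in the presence of phosphatidylserine. Ki values were derived from the competition, and both E- and Z-isomers were assayed.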

Row | SMILES | Ki [µM]
5 | CCCCCCCCC/C=C1\CC(CO)(COC(=O)c2ccccc2)OC1=O (stereo unspecified) | 0.014
6 | CC(C)C(C/C=C1/CC(CO)(COC(=O)c2ccccc2)OC1=O)C(C)C (stereo unspecified) | 0.016
7 | CCCCCCC/C=C1/CC(CO)(COC(=O)CCc2ccccc2)OC1=O (stereo unspecified) | 0.014
8 | CC(C)C(C/C=C1\CC(CO)(COC(=O)c2ccccc2O)OC1=O)C(C)C (stereo unspecified) | 0.067
9 | COc1cccc(C(=O)OCC2(CO)C/C(=C/CC(C(C)C)C(C)C)C(=O)O2)c1 (stereo unspecified) | 0.024
10 | COc1ccccc1/C=C1\CC(CO)(COC(=O)CC(C(C)C)C(C)C)OC1=O (stereo unspecified) | 0.016
11 | CC(C)C(C/C=C1/CC(CO)(COC(=O)C2CCCCC2)OC1=O)C(C)C (stereo unspecified) | 0.008
12 | CCCCCCCCC/C=C1/CC(CO)(COC(=O)c2ccccc2)OC1=O (stereo unspecified) | 0.009
13 | COc1ccccc1C(=O)OCC1(CO)C/C(=C\CC(C(C)C)C(C)C)C(=O)O1 (stereo unspecified) | 0.073
14 | COc1ccc(C(=O)OCC2(CO)C/C(=C/CC(C(C)C)C(C)C)C(=O)O2)cc1 (stereo unspecified) | 0.018
15 | COc1ccc(C(=O)OCC2(CO)C/C(=C\CC(C(C)C)C(C)C)C(=O)O2)cc1 (stereo unspecified) | 0.036
16 | CCCCCCCCC/C=C1/CC(CO)(COC(=O)C2CCCCC2)OC1=O (stereo unspecified) | 0.005
17 | CC(C)C(CC(=O)OCC1(CO)C/C(=C\c2cccc(O)c2)C(=O)O1)C(C)C (stereo unspecified) | 0.017
18 | CC(C)C(C/C=C1\CC(CO)(COC(=O)C2CCCCC2)OC1=O)C(C)C (stereo unspecified) | 0.01
19 | CCCCCCCCC/C=C1\CC(CO)(COC(=O)C2CCCCC2)OC1=O (stereo unspecified) | 0.009
20 | COc1cccc(/C=C2\CC(CO)(COC(=O)CC(C(C)C)C(C)C)OC2=O)c1 (stereo unspecified) | 0.012
21 | CC(C)C(C/C=C1\CC(CO)(COC(=O)c2ccc(O)cc2)OC1=O)C(C)C (stereo unspecified) | 2.4
22 | CCCCCCCC/C=C1\CC(CO)(COC(=O)Cc2ccccc2)OC1=O (stereo unspecified) | 0.044

Row | SMILES | Ki [µM]
23 | CCCCCC/C=C1/CC(CO)(COC(=O)CCCc2ccccc2)OC1=O (stereo unspecified) | 0.017
24 | CC(C)C(C/C=C1/CC(CO)(COC(=O)c2cccc(O)c2)OC1=O)C(C)C (stereo unspecified) | 0.406
25 | CC(C)C(CC(=O)OCC1(CO)C/C(=C\c2ccccc2)C(=O)O1)C(C)C (stereo unspecified) | 0.012
26 | CC(C)C(CC(=O)OCC1(CO)C/C(=C\c2ccc(O)cc2)C(=O)O1)C(C)C (stereo unspecified) | 0.019
27 | CC(C)C(C/C=C1/CC(CO)(COC(=O)c2ccc(O)cc2)OC1=O)C(C)C (stereo unspecified) | 0.983
28 | CCCCCC/C=C1\CC(CO)(COC(=O)CCCc2ccccc2)OC1=O (stereo unspecified) | 0.027
29 | COc1cccc(C(=O)OCC2(CO)C/C(=C\CC(C(C)C)C(C)C)C(=O)O2)c1 (stereo unspecified) | 0.039
30 | CC(C)C(CC(=O)OCC1(CO)C/C(=C\Cc2ccccc2)C(=O)O1)C(C)C (stereo unspecified) | 0.014
31 | CCCCCCCC/C=C1/CC(CO)(COC(=O)Cc2ccccc2)OC1=O (stereo unspecified) | 0.045
32 | COc1ccccc1C(=O)OCC1(CO)C/C(=C/CC(C(C)C)C(C)C)C(=O)O1 (stereo unspecified) | 0.023
33 | CC(C)C(C/C=C1\CC(CO)(COC(=O)c2ccccc2)OC1=O)C(C)C (stereo unspecified) | 0.028
34 | CC(C)C(C/C=C1\CC(CO)(COC(=O)c2cccc(O)c2)OC1=O)C(C)C (stereo unspecified) | 0.67
35 | CC(C)C(C/C=C1/CC(CO)(COC(=O)c2ccccc2O)OC1=O)C(C)C (stereo unspecified) | 0.03
36 | COc1ccc(/C=C2\CC(CO)(COC(=O)CC(C(C)C)C(C)C)OC2=O)cc1 (stereo unspecified) | 0.007
37 | CCCCCCC/C=C1\CC(CO)(COC(=O)CCc2ccccc2)OC1=O (stereo unspecified) | 0.018
38 | CC(C)C(CC(=O)OCC1(CO)C/C(=C\CCc2ccccc2)C(=O)O1)C(C)C (stereo unspecified) | 0.009
39 | CC(C)C(CC(=O)OCC1(CO)C/C(=C\c2ccccc2O)C(=O)O1)C(C)C (stereo unspecified) | 0.022

molecular target: T1, Protein kinase C delta type; assay: Binding affinity to PKCdeltaC1b in presence of phospholipid
Target sequence in this assay (Q05655 whole entry): as the sequence (Q05655 whole entry, looked up) above

Row | SMILES | Ki [µM]
40 | CC(C)C(C/C=C1\CC(CO)(COC(=O)c2ccc(O)cc2)OC1=O)C(C)C (stereo unspecified) | 0.98
41 | CC(C)C(CC(=O)OCC1(CO)C/C(=C\c2ccc(O)cc2)C(=O)O1)C(C)C (stereo unspecified) | 0.0014
